The values below come from ChEMBL document CHEMBL1156736, “Multidentate small-molecule inhibitors of vaccinia H1-related (VHR) phosphatase decrease proliferation of cervix cancer cells” (J Med Chem, 2009).

Calls of active or inactive are those of the source. The calls are words filed in the database; no cut-off is given here.

Test [1] has as its target T1, Tyrosine-protein phosphatase non-receptor type 1 (Homo sapiens, UniProt P18031).
T1 sequence (P18031 whole entry): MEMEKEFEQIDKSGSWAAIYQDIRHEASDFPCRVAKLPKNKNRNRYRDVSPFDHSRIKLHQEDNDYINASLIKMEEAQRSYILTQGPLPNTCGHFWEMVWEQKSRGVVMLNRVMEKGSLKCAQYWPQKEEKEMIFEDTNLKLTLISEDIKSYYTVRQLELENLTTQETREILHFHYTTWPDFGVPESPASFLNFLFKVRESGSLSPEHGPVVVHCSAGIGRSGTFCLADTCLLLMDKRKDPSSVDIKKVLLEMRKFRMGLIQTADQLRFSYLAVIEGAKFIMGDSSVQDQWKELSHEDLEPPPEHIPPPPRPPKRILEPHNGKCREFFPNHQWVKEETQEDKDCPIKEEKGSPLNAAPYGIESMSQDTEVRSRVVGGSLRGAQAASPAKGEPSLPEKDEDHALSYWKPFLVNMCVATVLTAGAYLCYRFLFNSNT
Put plainly: Inhibition of recombinant PTP1B.

In test [2] the test system is HeLa. Put plainly: Induction of apoptosis in human HeLa cells assessed as apoptotic cells at 20 uM after 24 hrs by annexin V/propidium iodide based flow cytometry. It counts as functional, cell-based. The gist of the method:
(§1)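 10^5 cells in DMEM/10% FCS incubated 24 h with 20 μM inhibitor or DMSO, trypsinized; half of cells stained with AnnexinV-FITC and propidium iodide, analysed by flow cytometry; live cells taken as AnnexinV- and PI-negative; mean ± SD from three independent experiments.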

In test [3] the test system is HeLa. Nature of the test: Antiproliferative activity against human HeLa cells at 20 uM after 24 hrs by Trypan blue assay. It counts as functional. The gist of the method:
(§2)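 10^5 cells (HeLa in DMEM/10% FCS; primary normal keratinocytes from hysterectomy tissue, trypsin-EDTA dispersed, in K-SFM with EGF, pituitary hormone) treated 24 h with 20 μM inhibitor or DMSO; trypsinized and counted with trypan blue in a counting chamber; cell numbers as percentage of DMSO control; mean ± SD, three independent experiments.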

The target of test [4] is T2, Tyrosine-protein phosphatase non-receptor type 7 (Homo sapiens, UniProt P35236).
T2 sequence (P35236 whole entry): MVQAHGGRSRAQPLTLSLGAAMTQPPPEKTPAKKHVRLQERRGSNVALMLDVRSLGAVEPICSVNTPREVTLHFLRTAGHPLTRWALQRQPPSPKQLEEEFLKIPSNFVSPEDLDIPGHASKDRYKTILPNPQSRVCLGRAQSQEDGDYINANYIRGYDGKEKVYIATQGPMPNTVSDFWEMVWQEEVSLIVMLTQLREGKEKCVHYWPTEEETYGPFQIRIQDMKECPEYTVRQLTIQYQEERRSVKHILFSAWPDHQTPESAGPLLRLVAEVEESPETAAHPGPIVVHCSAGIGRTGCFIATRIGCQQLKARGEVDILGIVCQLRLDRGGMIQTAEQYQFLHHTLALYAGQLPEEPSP
Nature of the test: Inhibition of recombinant HePTP.

For test [5], the target named is T3, M-phase inducer phosphatase 1 (Homo sapiens, UniProt P30304).
T3 sequence (P30304 whole entry): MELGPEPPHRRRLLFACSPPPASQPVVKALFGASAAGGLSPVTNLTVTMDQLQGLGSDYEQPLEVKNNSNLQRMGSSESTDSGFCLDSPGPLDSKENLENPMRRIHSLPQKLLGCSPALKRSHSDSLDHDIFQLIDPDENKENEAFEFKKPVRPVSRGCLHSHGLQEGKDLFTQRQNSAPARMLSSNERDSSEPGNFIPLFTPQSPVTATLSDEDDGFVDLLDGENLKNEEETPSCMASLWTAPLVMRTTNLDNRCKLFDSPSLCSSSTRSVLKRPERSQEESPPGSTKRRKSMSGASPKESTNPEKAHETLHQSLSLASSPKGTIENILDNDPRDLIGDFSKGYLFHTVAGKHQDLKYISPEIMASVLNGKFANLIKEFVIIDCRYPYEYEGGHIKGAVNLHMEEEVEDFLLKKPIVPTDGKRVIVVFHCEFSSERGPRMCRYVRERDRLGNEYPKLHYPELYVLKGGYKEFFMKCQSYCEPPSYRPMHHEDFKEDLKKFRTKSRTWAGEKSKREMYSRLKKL
Nature of the test: Inhibition of recombinant Cdc25a.

Test [6] relates to HeLa. Nature of the test: Antiproliferative activity against human HeLa cells at 20 uM after 24 hrs by [3H]thymidine incorporation assay relative to control. It is filed as functional. The gist of the method: (§3)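 5×10^4 cells in DMEM complete medium exposed 24 h to 20 μM inhibitor or DMSO vehicle; [3H]thymidine ([…]) added for final 4 h, cells harvested onto glass fiber filters, radioactivity by scintillation counting; expressed relative to DMSO control; mean ± SD of three independent experiments.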

Test [7] deals with Ca-Ski. Put plainly: Antiproliferative activity against human CaSki cells at 20 uM after 24 hrs by [3H]thymidine incorporation assay relative to control. It is filed as functional. Put shortly:
as §3
A general note: Uptake of a labelled nucleoside into DNA is a usual measure of proliferation.

The target of test [8] is Dual specificity protein phosphatase 3 (Homo sapiens, UniProt P51452). Nature of the test: Inhibition of recombinant vaccina H1-related phosphatase.
Sequence of Dual specificity protein phosphatase 3 (P51452 whole entry): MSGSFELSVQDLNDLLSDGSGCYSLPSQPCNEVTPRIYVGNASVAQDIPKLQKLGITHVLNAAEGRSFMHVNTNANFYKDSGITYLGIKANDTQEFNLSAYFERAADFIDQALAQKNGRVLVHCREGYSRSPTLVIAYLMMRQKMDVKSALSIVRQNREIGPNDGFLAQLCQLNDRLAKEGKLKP
Test [9] concerns the target T4, Dual specificity protein phosphatase 1 (Homo sapiens, UniProt P28562).
T4 sequence (P28562 whole entry): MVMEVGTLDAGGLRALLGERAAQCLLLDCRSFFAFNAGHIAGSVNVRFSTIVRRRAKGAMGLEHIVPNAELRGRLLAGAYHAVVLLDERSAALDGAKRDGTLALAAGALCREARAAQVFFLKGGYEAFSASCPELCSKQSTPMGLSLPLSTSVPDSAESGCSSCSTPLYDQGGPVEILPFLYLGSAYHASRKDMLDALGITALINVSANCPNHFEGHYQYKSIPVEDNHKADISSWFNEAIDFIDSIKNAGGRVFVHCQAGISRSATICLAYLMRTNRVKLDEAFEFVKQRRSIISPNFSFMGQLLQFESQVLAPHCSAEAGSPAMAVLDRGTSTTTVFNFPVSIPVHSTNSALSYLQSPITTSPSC
Put plainly: Inhibition of recombinant MKP1.

Test [10] concerns the target T5, Receptor-type tyrosine-protein phosphatase C (Homo sapiens, UniProt P08575).
T5 sequence (P08575 whole entry): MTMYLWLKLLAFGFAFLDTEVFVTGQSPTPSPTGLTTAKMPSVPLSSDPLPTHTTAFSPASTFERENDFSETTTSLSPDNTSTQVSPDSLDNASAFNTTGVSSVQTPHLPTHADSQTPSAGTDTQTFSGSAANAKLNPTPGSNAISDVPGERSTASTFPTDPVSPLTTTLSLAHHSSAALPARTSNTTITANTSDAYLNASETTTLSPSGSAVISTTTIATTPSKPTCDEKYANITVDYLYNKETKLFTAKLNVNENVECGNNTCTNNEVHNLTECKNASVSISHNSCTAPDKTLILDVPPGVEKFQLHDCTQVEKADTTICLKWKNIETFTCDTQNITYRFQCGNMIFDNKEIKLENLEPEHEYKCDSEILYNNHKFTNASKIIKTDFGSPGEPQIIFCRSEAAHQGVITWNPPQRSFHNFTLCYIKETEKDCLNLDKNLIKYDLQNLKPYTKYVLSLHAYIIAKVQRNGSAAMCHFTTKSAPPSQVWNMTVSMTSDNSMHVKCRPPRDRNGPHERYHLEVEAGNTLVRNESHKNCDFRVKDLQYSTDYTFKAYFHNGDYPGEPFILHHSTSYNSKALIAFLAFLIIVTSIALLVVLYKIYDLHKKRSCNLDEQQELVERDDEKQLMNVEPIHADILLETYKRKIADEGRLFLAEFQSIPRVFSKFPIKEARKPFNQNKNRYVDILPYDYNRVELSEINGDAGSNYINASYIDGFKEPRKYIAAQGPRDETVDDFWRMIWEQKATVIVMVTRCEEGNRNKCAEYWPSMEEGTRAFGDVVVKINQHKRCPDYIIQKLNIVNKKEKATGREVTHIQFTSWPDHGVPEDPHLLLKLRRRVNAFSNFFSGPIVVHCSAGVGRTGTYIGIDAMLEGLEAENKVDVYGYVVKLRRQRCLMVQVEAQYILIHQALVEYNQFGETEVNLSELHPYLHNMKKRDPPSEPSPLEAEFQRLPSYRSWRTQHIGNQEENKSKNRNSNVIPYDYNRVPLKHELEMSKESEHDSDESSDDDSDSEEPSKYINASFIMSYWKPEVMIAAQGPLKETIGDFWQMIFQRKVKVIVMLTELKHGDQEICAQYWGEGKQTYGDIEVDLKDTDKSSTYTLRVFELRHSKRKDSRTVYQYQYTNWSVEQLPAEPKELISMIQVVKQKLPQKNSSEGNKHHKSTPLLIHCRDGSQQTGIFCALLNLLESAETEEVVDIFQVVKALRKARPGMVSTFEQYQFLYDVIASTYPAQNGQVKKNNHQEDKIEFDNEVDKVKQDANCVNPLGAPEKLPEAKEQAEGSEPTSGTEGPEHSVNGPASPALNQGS
Put plainly: Inhibition of recombinant CD45.

Test [11] deals with Ca-Ski. Put plainly: Induction of apoptosis in human CaSki cells assessed as apoptotic cells at 20 uM after 24 hrs by annexin V/propidium iodide based flow cytometry. It is filed as functional, cell-based. The gist of the method: as §1
For orientation: Flow cytometry measures light scatter and fluorescence of single cells or particles in a stream.

Another test concerns Keratinocyte. Nature of the test: Cytotoxicity against human keratinocytes at 20 uM after 24 hrs by Trypan blue assay. It counts as functional, cell-based. Put shortly: as §2

For the molecule `O=C1/C(=C/c2cn(-c3ccccc3)nc2-c2ccc(OCc3ccccc3Cl)cc2)SC(=S)N1CCS(=O)(=O)O`, the IC50 in test [1] worked out at 590 nM; in test [4], 1200 nM; in test [5], 3400 nM; in test [8], 71 nM; in [9] it was 470 nM; in test [10], 300 nM. For the same molecule, the outcome with HeLa [2] and in the test with Ca-Ski [11] was inactive. Besides, in the test on HeLa [3], the result was Active. The Activity result with HeLa [6] is “<=30%”; in the test with Ca-Ski [7] it was greater than 50%.
Consider `O=C1/C(=C/c2cn(-c3ccccc3)nc2-c2ccc(OCc3ccc(Cl)cc3)cc2)SC(=S)N1CCS(=O)(=O)O`, for which, in the test on HeLa [3], the result was Active. The half-maximal inhibitory concentration (IC50) in [5] worked out at 2400 nM. Moreover, the Activity result in the test with HeLa [6] is “<=30%”; in the test on Ca-Ski [7] it was greater than 50%; with Keratinocyte it was “Not toxic”.

What is called IC50 is the concentration needed to halve the response being measured.
